Two compounds from ChEMBL document CHEMBL5532752, “Integrating a quinone substructure into histone deacetylase inhibitors to cope with Alzheimer's disease and cancer” (RSC Med Chem, 2024) can be followed below.

For data set [1], the system named is SH-SY5Y. Briefly: Induction of cell cycle arrest in human SH-SY5Y cells assessed as accumulation of cells at sub-G1 phase at 1 to 10 uM incubated for 72 hrs by propidium iodide staining based flow cytometry. It is filed as functional. The note with it: dose 1-10 µM. In outline: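 SH-SY5Y exposed to 1 or 10 μM for 72 h, collected, fixed in 70% ice-cold ethanol, stained with propidium iodide-containing cell-cycle reagent 30 min in the dark at room temperature, and analysed by flow cytometry for G0/G1, S, G2/M and sub-G1 fractions; one-way ANOVA, Bonferroni.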

Data set [2] concerns SH-SY5Y. Briefly: Induction of apoptosis in human SH-SY5Y cells assessed as increase in caspase-3 activity at 1 uM incubated for 72 hrs by colorimetric assay relative to control. It is filed as functional. In a few lines: (§1)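 Cells treated 72 h, collected, PBS-rinsed, lysed on ice 10 min; protein quantified by Bradford. Lysates incubated 2 h at 37 °C with 2× reaction buffer containing 10 mM dithiothreitol and DEVD-pNA caspase-3 substrate. Free pNA read by absorbance at 405 nm; activity expressed as fold over untreated cells. At least 3 independent experiments.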

Data set [3] concerns SH-SY5Y. The data set can be described thus: Induction of apoptosis in human SH-SY5Y cells assessed as increase in caspase-3 activity at 10 uM incubated for 72 hrs by colorimetric assay relative to control. The class given is functional. In outline: as §1
Data set [4] has as its system SH-SY5Y. Briefly: Induction of apoptosis in human SH-SY5Y cells assessed as increase in PARP cleavage by measuring decrease in PARP protein expression at 1 uM incubated for 72 hrs by flow cytometry relative to control. It is filed as functional. Further details: scale not given: the % may be the effect or the level left. In a few lines: (§2)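 SH-SY5Y cells, cultured in DMEM with 10% FBS at 37 °C and 5% CO2, were treated for 72 h. Cells were fixed in 4% paraformaldehyde and permeabilized with 90% cold methanol. They were stained with anti-PARP (1:100) and then an Alexa Fluor 488 secondary (1:200). Mean fluorescence intensity was read by flow cytometry and expressed as fold change versus control cells.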
(In flow cytometry, cells or beads pass a laser one at a time.)

The subject of data set [5] is SH-SY5Y. The data set can be described thus: Induction of apoptosis in human SH-SY5Y cells assessed as increase in PARP cleavage by measuring decrease in PARP protein expression at 10 uM incubated for 72 hrs by flow cytometry relative to control. It is filed as functional. Further details: scale not given: the % may be the effect or the level left. In outline: as §2

The test system of data set [6] is SH-SY5Y. The data set can be described thus: Cytotoxicity against human SH-SY5Y cells assessed as reduction in cell viability at 1 uM pretreated with antioxidant, NAC for 1 hr followed by incubation with drug for 24 hrs by MUH reagent based spectrophotometric analysis. It is filed as functional. In outline: (§3)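 SH-SY5Y pretreated 1 h with 2 mM NAC, then exposed to compound at 1 or 10 μM for 24 h. Viability read by MUH hydrolysis (0.01 mg/mL, 30 min, 37 °C; ex 330/em 450 nm) as percent of untreated cells; two-way ANOVA with Tukey post hoc.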

For data set [7], the system named is SH-SY5Y. Briefly: Cytotoxicity against human SH-SY5Y cells assessed as reduction in cell viability at 10 uM pretreated with antioxidant, NAC for 1 hr followed by incubation with drug for 24 hrs by MUH reagent based spectrophotometric analysis. It is filed as functional. In outline: as §3
In data set [8] the test system is SH-SY5Y. The data set can be described thus: Induction of cell cycle arrest in human SH-SY5Y cells assessed as proportion of cells at sub-G1 phase at 1 uM incubated for 72 hrs by propidium iodide staining based flow cytometry (reference value: 5.56%).
Data set [9] has as its system SH-SY5Y. Briefly: Induction of cell cycle arrest in human SH-SY5Y cells assessed as proportion of cells at sub-G1 phase at 10 uM incubated for 72 hrs by propidium iodide staining based flow cytometry (reference value: 5.56%).
Data set [10] deals with SH-SY5Y. The data set can be described thus: Cytotoxicity against human SH-SY5Y cells assessed as cell viability at 100 uM incubated for 24 to 72 hrs by MUH reagent based spectrophotometric analysis. It is filed as functional. The note with it: time 24-72 hrs, read-out: Activity. In a few lines: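 SH-SY5Y in DMEM/10% FBS seeded 0.75 × 10⁴ cells/well, after 24 h treated with 0.1–100 μM for 24, 48 or 72 h. Washed, incubated with MUH 0.01 mg/mL in PBS 30 min at 37 °C in the dark; fluorescence ex 330/em 450 nm, normalized to untreated cells. IC50 by nonlinear regression, log(inhibitor) vs normalized response.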

Data set [11] relates to HepG2. The data set can be described thus: Cytotoxicity against human HepG2 cells assessed as cell viability upto 10 uM incubated for 24 hrs by MTT assay. It is filed as toxicity, cell-based. The following applies: hepg2, 24 h. In a few lines: (§4)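 HepG2 in MEM with 10% FBS, plated 1.5 × 10⁴ cells/well; after 24 h exposed to 0.010–100 μM compound or vehicle for 24 h. MTT (0.2 mg/mL in PBS) for 2 h at 37 °C, formazan dissolved in DMSO, absorbance at 570 nm. Viability relative to vehicle controls, mean ± SD, n = 4.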
In general terms: Tetrazolium dyes change colour on reduction, which living cells bring about.

A short description of data set [12]: Cytotoxicity against human HepG2 cells assessed as reduction in cell viability incubated for 24 hrs by MTT assay. The class given is toxicity, cell-based. In outline: as §4
The test system of data set [13] is Neurosphere. The data set can be described thus: Neuroprotective activity against C57BL/6N mouse neurosphere assessed as increase in NPC proliferation by measuring increase in neurospheres number at 2.5 to 5 uM measured after 7 days by bright field microscopy. The class given is functional, tissue-based. The note with it: dose 2.5-5 µM, time 7.0 day. In outline:
(§5)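 Neurospheres from sub-ventricular zone of 8-month-old male C57BL/6N mice, dissociated with Accutase, plated as single cells 5 × 10³/well in suspension in EGF/FGF2/N2/B27 medium with 2.5–50 μM compound or DMSO for 7 days. Daily brightfield live imaging; sphere count and total area per image, aggregates >400 μm² only.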

The subject of data set [14] is Neurosphere. The data set can be described thus: Neuroprotective activity against C57BL/6N mouse neurosphere assessed as effect on neurospheres size at 2.5 to 5 uM measured after 7 days by bright field microscopy. It is filed as functional, tissue-based. The note with it: dose 2.5-5 µM, time 7.0 day. In a few lines:
as §5

In data set [15] the test system is Neurosphere. Briefly: Toxicity against C57BL/6N mouse neurosphere at 25 to 50 uM measured after 7 days by bright filed microscopy. The class given is tissue-based. The note with it: in vitro, 168 h. In a few lines:
as §5

Data set [16] has as its system Neurosphere. Briefly: Neuroprotective activity against C57BL/6N mouse neurosphere assessed as increase in NPCs spontaneous differentiation by measuring decrease in Nestin-positive cells at 2.5 to 5 uM measured after 7 days by immunofluorescence analysis. The class given is functional, cell-based. The following applies: dose 2.5-5 µM, time 7.0 day. In a few lines: (§6)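 Thirty 7-day neurospheres plated on Matrigel-coated coverslips with 2.5 or 5 μM compound or DMSO, differentiated 7 days, fixed in 4% PFA, immunostained for Nestin, DCX, Olig2 or GFAP with Alexa 555 secondaries, DAPI counterstain. Intensity index = marker-positive intensity / total DAPI intensity; mean ± SD of 3 fields per condition.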

In data set [17] the test system is Neurosphere. Briefly: Neuroprotective activity against C57BL/6N mouse neurosphere assessed as increase in NPCs spontaneous differentiation by measuring increase in DCX-positive cells at 2.5 to 5 uM measured after 7 days by immunofluorescence analysis. The note with it: dose 2.5-5 µM, time 7.0 day. It is filed as functional, cell-based. In a few lines:
as §6

The test system of data set [18] is Neurosphere. Briefly: Neuroprotective activity against C57BL/6N mouse neurosphere assessed as increase in NPCs spontaneous differentiation by measuring Olig2-positive cells at 2.5 to 5 uM measured after 7 days by immunofluorescence analysis. It is filed as functional, tissue-based. The note with it: dose 2.5-5 µM, time 7.0 day. In outline:
as §6

For data set [19], the system named is Neurosphere. Briefly: Neuroprotective activity against C57BL/6N mouse neurosphere assessed as increase in NPCs spontaneous differentiation by measuring GFAP-positive cells at 2.5 to 5 uM measured after 7 days by immunofluorescence analysis. The following applies: dose 2.5-5 µM, time 7.0 day. It is filed as functional, tissue-based. In a few lines: as §6

The source made the active and inactive calls. The rule behind the calls is not given here.

For the compound `CC1=C(NCc2ccc(C(=O)Nc3ccccc3N)cc2)C(=O)c2ccccc2C1=O`, the result in data set [1] and in data set [7] was Active. Moreover, the entries for the “fold change (FC)” value in [2] and in [3] were 1.2 and 1.7, respectively. The Activity was determined as 44.81% in data set [4], 56.81% in data set [5], 28.03% in data set [8] and 42.32% in [9]. The result in data set [6] was inactive.

As a reminder, the IC50 is the concentration that inhibits the measured activity by half. As to `CC1=C(NCCCCNC(=O)CS)C(=O)c2ccccc2C1=O`, in data set [10], the viability at 100 µM was 70%. The Activity result in data set [11] is listed as “Non-Toxic”; in [15], “Toxic”. Moreover, in data set [12], the IC50 at 24 h was determined as 25.5 µM. Besides, the result in [13], in data set [16] and in [17] was Active. Besides, the result in [14], in data set [18] and in data set [19] was inactive.
